PAD4 FP inh: inhibitors of human PAD4. inhibition, % at 6.36 µM. recombinant PAD4, RCA probe fluorescence polarization. Q9UM07. 330,000 compounds, 0.41% hits;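 active means percent inhibition above a cutoff equal to the mean of all tested compounds plus 3 SD, cut at about 15% in these data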;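 further: 0% = PAD4 with RCA probe and DMSO and 100% = probe without PAD4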
ABHD4 inh: inhibits mouse alpha/beta hydrolase domain 4 | inhibition, % at 8.92 µM | 370,000 compounds, 0.54% hits | Q8VD66 | purified mABHD4, FP-Rh probe fluorescence polarization;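 active means inhibition exceeding the mean over every tested compound plus 3 SD, cut at about 30% in these data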;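 further: 0% = plate median of compound wells and 100% = S159A mutant with DMSO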
Target sequence (Q8VD66 whole entry, looked up, the tested form may be a part): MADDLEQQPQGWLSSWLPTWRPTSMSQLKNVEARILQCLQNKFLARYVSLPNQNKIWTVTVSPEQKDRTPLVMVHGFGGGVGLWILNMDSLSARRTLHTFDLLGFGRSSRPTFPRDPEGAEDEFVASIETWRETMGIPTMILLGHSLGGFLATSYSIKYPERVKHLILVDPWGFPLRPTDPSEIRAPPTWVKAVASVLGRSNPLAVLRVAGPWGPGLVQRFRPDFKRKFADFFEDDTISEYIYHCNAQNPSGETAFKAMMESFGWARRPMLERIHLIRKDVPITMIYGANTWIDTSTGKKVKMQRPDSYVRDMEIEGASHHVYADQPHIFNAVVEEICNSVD
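Test system: mouse ABHD4 enzyme, wild type. Reagent: FP-Rh fluorescent activity-based probe, added after compound pre-incubation. Timing: pre-incubation 45 min, probe exposure 60 min, at 25 °C. Technique: FP readout, ex 525 nm / em 598 nm. Benchmarks: high control S159A mutant with DMSO, low control median of compound wells.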
HTRA1 inhibitor: HTRA1 (human) protease inhibition; Q92743; recombinant HTRA1, FP-rhodamine activity-based probe, fluorescence polarization; inhibition, % at 5.96 µM; 340,000 compounds, 0.5% hits; in the data active means inhibition above about 36%;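 further: 0% = enzyme with DMSO and 100% = wells lacking enzyme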
SIAE inh: blocks human sialic acid acetylesterase. inhibition, % at 9.66 µM. SIAE FP-Rh probe binding, fluorescence polarization. 370,000 compounds, 0.69% hits. Q9HAT2. AID 1053197;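 active means inhibition above a cutoff: mean of compounds within the control limits plus 3 SD of those, cut at about 17% in these data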;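 further: 0% = plate median of compound wells and 100% = probe without SIAE protein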
PRMT1 inh: blocks human protein arginine methyltransferase 1. Q99873. recombinant PRMT1, activity-based probe fluorescence polarization. inhibition, % at 2.79 µM. 370,000 compounds, 1.3% hits. AID 652257;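 active means inhibition above about 21% made by adding two undisclosed values, limit read from the data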
TCR CD3 inh: blocks the human TCR-CD3 interaction; inhibition, % at 9.4 µM; TAMRA-labeled TCR probe fluorescence, biochemical; 360,000 compounds, 0.37% hits; in the data active means inhibition above about 19%;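 further: recombinant mutant TCR 2C K166C tagged with TAMRA read by polarization; 0% = receptor in buffer alone and 100% = receptor with positive control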
ABHD4 confirm: confirmation of mouse ABHD4 inhibitors | shares compounds with ABHD4 inh | purified mABHD4, FP-Rh probe fluorescence polarization | inhibition, % at 8.92 µM | 1,800 compounds, 55% hits;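 active means mean inhibition across replicates above the hit cutoff set in the primary screen, cut at about 30% in these data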;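 further: 0% = wild-type ABHD4 with DMSO and 100% = catalytically dead S159A mutant with DMSO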
The depositor's hits bear a star; / = no result shown; ! = a repeat was not active. A selection: hits, their analogues and other compounds. The true share with any hit is near 2.9%.

SMILES	PAD4 FP inh	ABHD4 inh	HTRA1 inhibitor	SIAE inh	PRMT1 inh	TCR CD3 inh	ABHD4 confirm
CCOc1ccc(NC2=CC(=O)C(=O)c3ccccc32)cc1	/	32*	25	13	2	10	27
CCOC(=O)C1Nc2ccccc2C2C(O)C(O)CC12 (centres undefined)	-5	51*	22	5	27*	1	11
CC(C)[C@H](N)C(=O)N[C@H](C(=O)N1CCC2CCN(S(=O)(=O)c3ccccc3)CC21)C(C)C (some centres undefined)	/	4	/	-3	2	/	/
CN(c1ccccc1)c1ccc(/C=C(\CCC(=O)O)c2nc3ccccc3s2)cc1[N+](=O)[O-]	8	69*	31	14	1	3	62*
O=C(NC1CCCCN(Cc2cccc(Cl)c2)C1=O)c1ccc2ccccc2c1 (centres undefined)	/	-14	/	-8	-8	/	/
COc1ccc2c(c1)Sc1ccccc1N2	/	41*	19	1	16	-1	20
COc1ccccc1NS(=O)(=O)c1cc(NC(=O)C2CC2)ccc1N1CCOCC1	2	/	/	/	/	/	/
CCN(C(=O)[C@@H](C1CC1)[C@@H](O)c1ccc(C(C)=O)cc1)c1ccccc1	/	4	/	3	3	/	/
CCn1c2ccccc2c2cc(C=NNC(=O)c3cc(-c4ccc(OC)cc4)n[nH]3)ccc21	/	-32	/	-21	-1	/	/
O=C(N/N=C/c1ccc[nH]1)c1cc2ccccc2cc1O	-6	23	30	16	6	2	/
O=C1NC(=O)/C(=C\c2ccc(O)cc2O)S1	1	30*	17	-2	10	17	3
CCC(C)COC(c1ccccc1)(c1ccccc1)C(Oc1nc(C)cc(C)n1)C(=O)O (centres undefined)	-2	31*	-3	-1	0	2	35*
Cc1ccc2nc(/C(C#N)=C/c3ccccc3C(=O)O)[nH]c2c1	-8	9	-22	14	-7	1	/
COC(=O)C1=C(C)N(Cc2cccc(C(F)(F)F)c2)C(=NCc2ccc(OC)cc2)NC1c1ccc(F)cc1 (centres undefined)	/	19	/	-2	-3	0	/
CCOC(=O)C1=C(C)NC2=C(C(=O)c3ccccc32)C1c1cccc2ccccc12 (centres undefined)	1	21	-6	7	5	3	/
CCOc1ccc(N(CC(=O)Nc2c(C)n(C)n(-c3ccccc3)c2=O)S(=O)(=O)c2cccs2)cc1	/	8	/	-2	-5	/	/
Nc1cc(S(=O)(=O)N2CCOCC2)ccc1N1CCCCC1	1	5	1	1	17	-7	/
CCNC(=O)Nc1ccc2c(c1)C(=O)N(C)[C@H]1CC[C@@H](CC(=O)NCCN3CCCC3)O[C@@H]1CO2	/	-1	/	-1	-2	/	/
CC1=CC2(O)OCCN(CCO)C2=CC1=O (centres undefined)	-2	30*	11	0	15	10	6
CN(CCCOC(=O)c1occ2ccccc12)C1CN(Cc2cn(Cc3ccccc3Cl)nn2)S(=O)(=O)C1 (centres undefined)	/	10	/	3	5	/	/
CCCCn1c(N)c(N(CC(C)C)C(=O)C2CCCO2)c(=O)[nH]c1=O (centres undefined)	-1	32*	3	0	1	6	-4
Cc1ccc(C(=O)COC(=O)C2CC3CCCC(C2)C3=O)cc1[N+](=O)[O-] (centres undefined)	-2	42*	-7	-1	0	-2	3
CCCCNc1c(-c2ccc(OC)c(SC3CCCCC3)c2)nc2ccc(C)cn12	-8	33*!	-1	3	4	-4	37*
CC(C)(C)n1nnnc1C(c1ccccc1)N1CCN(c2ccccc2)CC1 (centres undefined)	/	4	/	-1	3	-3	/
CCN(CC)c1ccc(/C=N/Nc2nc3ccccc3[nH]2)cc1	/	30*	35	17	-4	0	47*
Cc1ccc2nc(CSc3nc(C)cc(C)c3C#N)[nH]c2c1	1	44*	-4	3	2	5	15
CN1C2=N[C@@H](c3ccccc3)CC(=O)N2/C(=C\c2ccccc2)[C@H]1c1ccccc1	/	-6	/	-1	2	/	/

Source: PubChem BioAssay (The Scripps Research Institute Molecular Screening Center)
